The target of data set [1] is Liver X receptor (Homo sapiens) (UniProt Q13133+P55055). In words: Agonist activity at LXR (unknown origin) at 10 uM. It is filed as protein assay.
For data set [2], the target named is T1, Bile acid receptor (Homo sapiens) (UniProt Q96RI1).
T1 sequence (whole entry): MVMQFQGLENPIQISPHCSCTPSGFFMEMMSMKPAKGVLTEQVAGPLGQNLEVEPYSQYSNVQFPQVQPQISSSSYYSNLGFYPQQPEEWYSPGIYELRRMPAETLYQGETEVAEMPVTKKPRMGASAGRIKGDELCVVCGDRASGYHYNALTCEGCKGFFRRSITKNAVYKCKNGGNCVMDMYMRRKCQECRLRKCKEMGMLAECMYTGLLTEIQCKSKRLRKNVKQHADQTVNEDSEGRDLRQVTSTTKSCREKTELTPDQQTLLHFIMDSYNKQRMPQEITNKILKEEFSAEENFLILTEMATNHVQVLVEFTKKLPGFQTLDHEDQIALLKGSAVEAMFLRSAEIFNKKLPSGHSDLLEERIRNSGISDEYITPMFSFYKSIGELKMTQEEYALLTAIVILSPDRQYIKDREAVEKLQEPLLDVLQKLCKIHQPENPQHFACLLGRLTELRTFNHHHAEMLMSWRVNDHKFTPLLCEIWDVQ
The data set is described as follows: Agonist activity at FXR (unknown origin) at 10 uM.

Data set [3] has as its target T2, Peroxisome proliferator-activated receptor alpha (Homo sapiens) (UniProt Q07869).
T2 sequence (whole entry): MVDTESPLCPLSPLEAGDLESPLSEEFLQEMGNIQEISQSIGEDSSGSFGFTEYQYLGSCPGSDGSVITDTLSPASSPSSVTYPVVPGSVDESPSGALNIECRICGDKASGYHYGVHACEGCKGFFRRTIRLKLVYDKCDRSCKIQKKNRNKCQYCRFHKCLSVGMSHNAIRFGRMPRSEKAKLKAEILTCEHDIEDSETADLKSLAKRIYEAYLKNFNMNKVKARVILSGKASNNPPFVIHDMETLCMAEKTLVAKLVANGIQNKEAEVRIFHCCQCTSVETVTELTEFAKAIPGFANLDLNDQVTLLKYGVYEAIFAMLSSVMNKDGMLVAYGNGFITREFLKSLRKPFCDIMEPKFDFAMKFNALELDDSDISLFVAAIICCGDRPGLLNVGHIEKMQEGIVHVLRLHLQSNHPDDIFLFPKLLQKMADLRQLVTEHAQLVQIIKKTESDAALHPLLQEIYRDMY
In words: Partial agonist activity at Gal4-fused PPARalpha LBD (unknown origin) expressed in HEK293T cells after 14 to 16 hrs by dual-Glo luciferase assay relative to GW7647. It is filed as cell-based. The method, boiled down: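 Gal4 hybrid reporter assay in transiently transfected HEK293T cells. Constructs fuse the yeast Gal4 DNA-binding domain to the human receptor LBD. Firefly luciferase is the reporter. Constitutive renilla luciferase monitors transfection efficiency and toxicity. EC50 and maximal relative activation are reported as mean±S.E.M., n≥3.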

For data set [4], the target named is T3, Peroxisome proliferator-activated receptor gamma (Homo sapiens) (UniProt P37231).
T3 sequence (whole entry): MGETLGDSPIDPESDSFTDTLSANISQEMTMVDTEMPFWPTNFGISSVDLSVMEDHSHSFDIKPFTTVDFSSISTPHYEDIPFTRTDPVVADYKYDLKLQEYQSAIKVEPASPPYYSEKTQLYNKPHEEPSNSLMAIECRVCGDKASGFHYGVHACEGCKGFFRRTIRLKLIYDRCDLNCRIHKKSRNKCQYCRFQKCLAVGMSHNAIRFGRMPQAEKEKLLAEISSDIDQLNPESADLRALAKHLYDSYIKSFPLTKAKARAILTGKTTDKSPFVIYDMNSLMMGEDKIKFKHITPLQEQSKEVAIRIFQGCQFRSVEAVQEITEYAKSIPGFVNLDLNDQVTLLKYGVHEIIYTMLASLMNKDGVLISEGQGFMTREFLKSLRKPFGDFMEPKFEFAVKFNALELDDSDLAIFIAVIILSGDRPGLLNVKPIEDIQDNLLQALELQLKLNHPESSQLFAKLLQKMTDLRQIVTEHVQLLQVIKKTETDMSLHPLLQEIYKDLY
The data set is described as follows: Selective modulation of PPARgamma in human HepG2 cells assessed as induction of adiponectin mRNA expression at 1 uM measured after 12 hrs by qPCR analysis. The class given is cell-based. The essentials:
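HepG2 cells were incubated with test compound at 1 µM. mRNA of the PPARγ target genes adiponectin and ANGPTL4 was quantified. Mean±S.E.M., n≥3.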

The nature of data set [5]: Stability in Sprague-Dawley rat liver microsomes assessed as parent compound remaining at 10 uM after 60 mins by HPLC analysis. The following applies: read-out: Stability. It is filed as ADME, Microsome. The method, boiled down: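 Incubation with rat liver microsomes, measuring compound remaining after 60 minutes.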
(Liver microsomes are vesicles of endoplasmic reticulum, rich in cytochrome P450 enzymes.)

We go through one molecule from ChEMBL document CHEMBL4354876, “A Selective Modulator of Peroxisome Proliferator-Activated Receptor γ with an Unprecedented Binding Mode” (J Med Chem, 2020).

Active and inactive are the calls of the source. The calls are words filed in the database; no cut-off is given here.

As to `CCCCCCC(Sc1nc2ccc(NS(=O)(=O)c3ccc(Cl)cc3Cl)cc2s1)C(=O)O` (stereo not given), the outcome in data set [1] and in data set [2] was inactive. The molecule further returned a max activation in data set [3] of 29%. In addition, in data set [4], the result was Active. In addition, the remaining at 1 h, 10 µM in data set [5] was found to be 80%.
